Bioassay records from PubChem.
MrgX1 agonist: activates human MrgX1 receptor signaling. MrgX1-HEK293 cells, Fluo-4 calcium fluorescence, agonist mode; stronger effect = higher value. B-score at 10 µM. 310,000 compounds, 0.44% hits. AID 588627;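 active means calcium response B-score plate-corrected fluorescence ratio at least 3 library SD, with starting fluorescence B-score inside 5 SD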
Target sequence (Q96LB2 whole entry, looked up): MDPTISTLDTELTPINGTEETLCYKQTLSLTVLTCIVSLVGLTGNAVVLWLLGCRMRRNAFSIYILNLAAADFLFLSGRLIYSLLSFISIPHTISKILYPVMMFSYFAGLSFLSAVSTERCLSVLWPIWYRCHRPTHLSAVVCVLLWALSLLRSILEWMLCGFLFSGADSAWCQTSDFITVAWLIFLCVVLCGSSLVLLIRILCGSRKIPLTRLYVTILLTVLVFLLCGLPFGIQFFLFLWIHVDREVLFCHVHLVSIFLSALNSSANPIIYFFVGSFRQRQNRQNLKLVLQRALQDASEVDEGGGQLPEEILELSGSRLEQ
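Test system: Stable human MrgX1 HEK293 cell line | Schedule: Overnight plating before 1 h dye loading | Read-out basis: Baseline-normalised fluorescence change ratio, B-scored | Detection: Kinetic calcium dye fluorescence, Fluo-4 NW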
RGS4 pot: RGS4 potentiation or activation; HEK293 M3R/inducible RGS4, carbachol calcium flux Fluo4; stronger effect = lower value; B-score at 10 µM; 310,000 compounds, 0.92% hits; AID 463111;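 active means B-score of the integrated calcium signal more than 4 SD below the library mean, with starting fluorescence not abnormally high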;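 further: negative B-score means reduced calcium response which marks RGS4 activation or potentiation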
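test system = M3R-expressing HEK293 line, RGS4 induced by doxycycline | probe or stimulus = carbachol at ECmax as muscarinic agonist stimulus | timing = dye loading 30 min 37 °C, buffer rest 30 min RT | signal = calcium dye Fluo4 fluorescence | evaluation = B score from integrated fluorescence ratio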
RGS4 inh: human RGS4 inhibition | P49798 | 310,000 compounds, 0.45% hits | B-score at 10 µM | AID 463165 | HEK293 M3R/RGS4 inducible, Fluo-4 calcium flux; stronger effect = higher value; triggered by carbachol at its EC20;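 active means B-score, a plate-corrected calcium signal, over three deviations above library mean, with baseline fluorescence within five deviations of library mean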;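 further: RGS4 expression induced by doxycycline in cells with stable M3 receptor; B-score is computed from the integrated fluorescence ratio over baseline after carbachol; higher B-score means a larger calcium signal and so more RGS4 inhibition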
Target sequence (P49798 whole entry, looked up): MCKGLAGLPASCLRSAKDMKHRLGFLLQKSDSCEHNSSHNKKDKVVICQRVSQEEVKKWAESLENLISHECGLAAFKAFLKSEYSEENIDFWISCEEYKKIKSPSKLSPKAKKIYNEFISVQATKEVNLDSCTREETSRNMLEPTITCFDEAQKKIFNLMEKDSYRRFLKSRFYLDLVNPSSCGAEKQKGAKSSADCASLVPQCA
MrgX1 allo act: human MrgX1 positive allosteric modulation, primary screen. MrgX1-HEK293, Fluo-4 calcium flux, FDSS; stronger effect = higher value. B-score at 10 µM. 310,000 compounds, 0.63% hits. AID 588675;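 active means plate-corrected calcium response at least 3 library SD above typical, normal starting fluorescence, not activating the receptor alone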;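 further: compound read alongside a low EC10 to EC30 dose of BAM8-22 agonist; peak minus trough fluorescence over baseline measured at the second addition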
MrgX1 antagonist: blocks BAM8-22 activation of human MrgX1 receptor | AID 588676 | 310,000 compounds, 1.3% hits | B-score at 10 µM | Q96LB2 | MRGX1-HEK293 calcium flux, Fluo-4, BAM8-22 antagonism; stronger effect = lower value;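 active means calcium-response B-score plate-corrected more than 3 library SD below zero, starting fluorescence within 5 deviations, no agonist response on first addition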;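 further: peak minus trough fluorescence over baseline after final BAM8-22 challenge near maximal dose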
Active calls of the source: *; i = inactive; . = not tested or not shown; ! = not active in a repeat. Rows were chosen to be rich in hits. Some 3.5% of all compounds tested hit in one or more screens of this group.

SMILES | MrgX1 agonist | RGS4 pot | RGS4 inh | MrgX1 allo act | MrgX1 antagonist
Cn1cc(CN2CCCC(C(=O)c3nccn3C)C2)c(-c2cccc(Cl)c2)n1 (stereo not given) | i | i | i | i | i
O=C(CC1C(=O)NCCN1C(=O)Nc1ccccc1)Nc1cc(Cl)ccc1Cl (stereo not given) | i | i | i | i | i
Cc1cc(C(=O)COc2ccccc2[N+](=O)[O-])c(C)n1C1CC1 | i | i | i | i | i
COc1ccc(/C=N/NC(=O)COc2ccc3ccccc3c2)c(C(=O)O)c1OC | i | i | i | i | -5.4*
C/C(CCc1oc2ccccc2c1-c1ccc(C)o1)=N/O | 28* | i | i | i | i
CCOC(=O)/C(C#N)=C\c1cn(C)c2ccccc12 | i | i | i | i | i
O=C(O)c1ccc(N2N=C(c3ccccc3)CC2c2ccccc2)cc1 (stereo not given) | i | i | i | i | i
O=[N+]([O-])c1ccc(CSc2nnc(SCc3ccccc3)s2)cc1 | i | -8.3* | i | i | i
O=C1NC(=S)N(C(=O)c2ccc(F)cc2)/C1=C/c1ccccc1 | i | i | i | i | -5.5*
COc1ccc(CN(CC(=O)NCc2ccccc2)C(=O)CCC(=O)Nc2nccs2)cc1 | i | i | i | 12* | i
COc1ccc(N/N=C(/C(C)=O)N2CCCc3ccccc32)cc1 | i | -8* | i | i | i
C[n+]1cccc(C2C(C#N)=C(N)Oc3c2ccc2ccccc32)c1 (stereo not given) | i | i | i | i | i
CC1=C(C)CS(=O)N(c2ccc(S(N)(=O)=O)cc2)C1 (stereo not given) | 53* | i | i | i | i
CN1C(=O)C(N=Nc2ccccc2C(=O)O)N(C)C1=S (stereo not given) | 48* | i | i | i | i
COc1ccc(C(=O)N2c3ccccc3C=CC2C#N)cc1 (stereo not given) | i | -7.4* | i | i | i
COc1ccc([N+](=O)[O-])cc1NC(=O)C1(c2ccccc2)CCOCC1 | i | i | i | 8.7* | i
O=[N+]([O-])c1cc([N+](=O)[O-])c(N2CCOCC2)cc1NCc1ccccc1 | i | i | i | i | -9.6*
COC(=O)c1ccc(C(=O)OC)c(=O)[nH]1 | i | i | i | i | i
Cc1c2cnn(CC(=O)NCCN3CCOCC3)c(=O)c2c(C)n1Cc1ccc(F)cc1 | i | i | i | i | -5.8*
COc1ccc(C(=O)Nc2cc(C(C)=O)c(/C=C/N(C)C)oc2=O)cc1 | i | i | i | i | -5.3*
C/C(=N\Nc1ccc(F)cc1F)c1ccc(Br)s1 | i | i | i | i | i
Cc1sc(NC(=O)c2ccco2)c(CN2CCC(C)CC2)c1C | i | i | i | i | i
Cn1cc(C(=O)c2ccccc2C(=O)O)cc1C(=O)C(Cl)(Cl)Cl | i | i | i | i | i
COc1ccc(OC)c(CN2CCN(Cc3cc(=O)oc4cc(O)ccc34)CC2)c1 | i | i | i | i | i
CC(=O)OCCCN(C)CC/C=C1/c2ccccc2CSc2ccccc21 | i | -7.9* | i | i | i
SMILES | MrgX1 agonist | RGS4 pot | RGS4 inh | MrgX1 allo act | MrgX1 antagonist
COc1ccc2nc(NC(=O)c3ccc([N+](=O)[O-])o3)sc2c1 | i | i | i | 12* | i
O=C(/C=C/c1ccccc1)CC(O)(c1ccccc1)C(F)(F)F (stereo not given) | i | -10* | i | i | i
Cc1[nH]n(-c2ccccc2)c(=O)c1C=Nc1ccc(S(N)(=O)=O)cc1 | i | i | i | i | i
O=C(O)c1ccc(N=Nc2c(O)[nH]c3cc(Cl)ccc23)cc1 | i | i | i | i | -6*
CC(NC(=O)COC(=O)CCc1nc(=O)c2ccccc2n1C)c1ccccc1 (stereo not given) | i | i | i | i | i
COc1ccc(CCNC(=O)CCN2C(=O)[C@@H]3Cc4ccccc4CN3C2=O)cc1OC | i | i | i | i | i
CN(Cc1ccc(F)cc1)C(=O)c1sccc1-c1ccccc1 | i | -7.2* | i | i | i
O=C(Nc1ccc(CN2CCCCC2)cc1)c1cc(Br)ccc1Cl | i | i | i | i | -5.5*
COc1ccccc1CN1CCC(CNS(=O)(=O)c2cc(-c3cc(C)no3)ccc2OC)CC1 | i | -7.6* | i | i | i
Cc1ccc(N=C(NOCc2ccc(Cl)cc2Cl)c2nonc2N)c(C)c1 | i | -7.6* | i | i | i
COC(=O)c1cc(NC(=O)c2cccc([N+](=O)[O-])c2C)ccc1Cl | i | i | i | i | i
Cc1ccc(-n2cc(-c3ccccc3)c3c(N4CCOCC4)ncnc32)cc1 | . | -7.3* | i | . | .
CCOc1ccc(-c2cc(C(=O)Nc3ccc4c(c3)OCCO4)c3ccccc3n2)cc1 | i | -7.6* | i | i | i
Cc1cc(C)c(S(=O)(=O)NCc2cccnc2)cc1C | i | i | i | i | i
N#C/C(=N\Nc1ccc(S(=O)(=O)N2CCc3ccccc32)cc1)C(N)=S | i | i | i | i | i
Cc1ccc(Nc2c3c(nc4ncnn24)CC(C)CC3)cc1 (stereo not given) | i | i | i | i | i
CN1N=C2c3ccccc3CCCC2C1c1ccc(F)cc1 (stereo not given) | i | i | i | i | i
Cc1ccc(-n2c(SCC(=O)N3CCCC3)nc3c(c2=O)SCC3)cc1 | i | i | i | i | -4.9*
Cc1cccc(C)c1NC(=O)c1sccc1SCc1cccc(C(F)(F)F)c1 | i | i | i | i | -5*
Cc1c(OCC(=O)N2C[C@H]3C[C@@H](C2)c2cccc(=O)n2C3)ccc2c3c(c(=O)oc12)CCC3 | i | i | i | i | i
CC(=O)n1cc(N(C(=O)CCl)c2ccc(C)cc2)c2ccccc21 | i | -7.2* | i | i | i
O=C1/C(=C\c2ccco2)CCC/C1=C\c1ccco1 | i | i | i | 7.6* | i
